According to ChEMBL document CHEMBL1158343, “Synthesis, antimicrobial and antiviral evaluation of substituted imidazole derivatives” (Eur J Med Chem, 2009):
≈ marks a conversion by molar mass, not a printed value.

Assays:
Staphylococcus aureus = experiment: Antimicrobial activity against Staphylococcus aureus after 24 hrs by tube dilution method; assay type: functional
Method in brief: (§1)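 Tube dilution in DMSO (stock 100 mg/ml) with serial dilutions; incubation 37 °C for 48 h for C. albicans (other organisms' times truncated in text). MIC read as lowest concentration inhibiting visible growth. Norfloxacin (bacteria) and fluconazole (fungi) as reference drugs.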

Bacillus subtilis = experiment: Antimicrobial activity against Bacillus subtilis after 24 hrs by tube dilution method; assay type: functional; method in brief: as §1
Escherichia coli = experiment: Antimicrobial activity against Escherichia coli after 24 hrs by tube dilution method; assay type: functional; method in brief: as §1
Aspergillus niger = experiment: Antimicrobial activity against Aspergillus niger after 7 days by tube dilution method; assay type: functional; conditions: 168 h; method in brief: as §1
Candida albicans = experiment: Antimicrobial activity against Candida albicans after 48 hrs by tube dilution method; assay type: functional; method in brief: as §1
[1] = Cytotoxicity against human HEL cells assessed as alteration in cell morphology; assay type: cell-based
Method in brief: (§2)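 Uninfected cell cultures tested in parallel with the CPE-reduction antiviral assay; cells grown to confluency, then serial compound dilutions added and incubated at 37 °C (3 days in the parallel antiviral set-up). Read-out is microscopic examination of morphology; value is the minimum cytotoxic concentration, the lowest causing a microscopically detectable alteration of normal cell morphology.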

Human alphaherpesvirus 1 [2] = experiment: Antiviral activity against HSV1 KOS infected in human HEL cells assessed as reduction in virus-induced cytopathogenicity after 3 days; assay type: functional, organism-based; conditions: Human alphaherpesvirus 1, KOS, 72 h
Human alphaherpesvirus 2 = experiment: Antiviral activity against HSV2 G infected in human HEL cells assessed as reduction in virus-induced cytopathogenicity after 3 days; assay type: functional, organism-based; conditions: Human alphaherpesvirus 2, strain G, 72 h
[3] = system: Vesicular stomatitis virus; experiment: Antiviral activity against VSV infected in human HEL cells assessed as reduction in virus-induced cytopathogenicity after 3 days; assay type: functional, organism-based; conditions: 72 h
Human alphaherpesvirus 1 [4] = experiment: Antiviral activity against thymidine kinase-deficient acyclovir-resistant HSV1 KOS infected in human HEL cells assessed as reduction in virus-induced cytopathogenicity after 3 days; assay type: functional, organism-based; conditions: Human alphaherpesvirus 1, KOS, 72 h
[5] = Cytotoxicity against human HeLa cells assessed as alteration in cell morphology; assay type: cell-based; method in brief: as §2
[6] = system: Vesicular stomatitis virus; experiment: Antiviral activity against VSV infected in human HeLa cells assessed as reduction in virus-induced cytopathogenicity after 3 days; assay type: functional, organism-based; conditions: 72 h
Coxsackievirus B4 [7] = experiment: Antiviral activity against Coxsackievirus B4 infected in human HeLa cells assessed as reduction in virus-induced cytopathogenicity after 3 days; assay type: functional, organism-based; conditions: Enterovirus B, 72 h
[8] = system: Respiratory syncytial virus; experiment: Antiviral activity against RSV infected in human HeLa cells assessed as reduction in virus-induced cytopathogenicity after 3 days; assay type: functional, organism-based; conditions: 72 h
[9] = Cytotoxicity against african green monkey Vero cells assessed as alteration in cell morphology; assay type: cell-based; conditions: chlorocebus sabaeus; method in brief: as §2
Human respirovirus 3 = experiment: Antiviral activity against Parainfluenza-3 virus infected in african green monkey Vero cells assessed as reduction in virus-induced cytopathogenicity after 3 days; assay type: functional, organism-based; conditions: Human respirovirus 3, Vero, 72 h
[10] = system: Mammalian orthoreovirus 1; experiment: Antiviral activity against Reovirus 1 infected in african green monkey Vero cells assessed as reduction in virus-induced cytopathogenicity after 3 days; assay type: functional, organism-based; conditions: Mammalian orthoreovirus 1, Vero, 72 h
Sindbis virus = experiment: Antiviral activity against Sindbis virus infected in african green monkey Vero cells assessed as reduction in virus-induced cytopathogenicity after 3 days; assay type: functional, organism-based; conditions: 72 h
Coxsackievirus B4 [11] = experiment: Antiviral activity against Coxsackievirus B4 infected in african green monkey Vero cells assessed as reduction in virus-induced cytopathogenicity after 3 days; assay type: functional, organism-based; conditions: Enterovirus B, 72 h
Punta Toro virus = experiment: Antiviral activity against Punta Toro virus infected in african green monkey Vero cells assessed as reduction in virus-induced cytopathogenicity after 3 days; assay type: functional, organism-based; conditions: 72 h

| SMILES | MBC (Staphylococcus aureus) [µM] | MIC (Staphylococcus aureus) [µM] | MBC (Bacillus subtilis) [µM] | MIC (Bacillus subtilis) [µM] | MBC (Escherichia coli) [µM] | MIC (Escherichia coli) [µM] | MFC (Aspergillus niger) [µM] | MIC (Aspergillus niger) [µM] | MFC (Candida albicans) [µM] | MIC (Candida albicans) [µM] | MCC [1] [µg/mL] | EC50 (Human alphaherpesvirus 1 [2]) [µg/mL] | EC50 (Human alphaherpesvirus 2) [µg/mL] | EC50 [3] [µg/mL] | EC50 (Human alphaherpesvirus 1 [4]) [µg/mL] | MCC [5] [µg/mL] | EC50 [6] [µg/mL] | EC50 (Coxsackievirus B4 [7]) [µg/mL] | EC50 [8] [µg/mL] | MCC [9] [µg/mL] | other results |
| --- | --- | --- | --- | --- | --- | --- | --- | --- | --- | --- | --- | --- | --- | --- | --- | --- | --- | --- | --- | --- | --- |
| O=C(c1ccccc1Br)n1ccnc1-c1ccccc1Cl | 268 (≈ 96.9 µg/mL) | 69 (≈ 25 µg/mL) | 268 (≈ 96.9 µg/mL) | 69 (≈ 25 µg/mL) | 268 (≈ 96.9 µg/mL) | 69 (≈ 25 µg/mL) | 138 (≈ 49.9 µg/mL) | 8 (≈ 2.89 µg/mL) | 138 (≈ 49.9 µg/mL) | 17 (≈ 6.15 µg/mL) | > 100 | > 100 | > 100 | > 100 | > 100 | > 100 | > 100 | > 100 | > 100 | > 100 | EC50 (Human respirovirus 3): > 100 µg/mL; EC50 [10]: > 100 µg/mL; EC50 (Sindbis virus): > 100 µg/mL; EC50 (Coxsackievirus B4 [11]): > 100 µg/mL; EC50 (Punta Toro virus): > 100 µg/mL |
| O=C(c1ccccc1Br)n1ccnc1-c1ccccc1[N+](=O)[O-] | 268 (≈ 99.7 µg/mL) | 2 (≈ 0.744 µg/mL) | 268 (≈ 99.7 µg/mL) | 2 (≈ 0.744 µg/mL) | 268 (≈ 99.7 µg/mL) | 33 (≈ 12.3 µg/mL) | 67 (≈ 24.9 µg/mL) | 4 (≈ 1.49 µg/mL) | 268 (≈ 99.7 µg/mL) | 33 (≈ 12.3 µg/mL) | > 100 | > 100 | > 100 | > 100 | > 100 | > 100 | > 100 | > 100 | > 100 | > 100 | EC50 (Human respirovirus 3): > 100 µg/mL; EC50 [10]: > 100 µg/mL; EC50 (Sindbis virus): > 100 µg/mL; EC50 (Coxsackievirus B4 [11]): > 100 µg/mL; EC50 (Punta Toro virus): > 100 µg/mL |
| O=C(c1ccccc1Br)n1ccnc1-c1ccc(Cl)cc1 | 17 (≈ 6.15 µg/mL) | 2 (≈ 0.723 µg/mL) | 17 (≈ 6.15 µg/mL) | 2 (≈ 0.723 µg/mL) | 17 (≈ 6.15 µg/mL) | 2 (≈ 0.723 µg/mL) | 69 (≈ 25 µg/mL) | 8 (≈ 2.89 µg/mL) | 138 (≈ 49.9 µg/mL) | 17 (≈ 6.15 µg/mL) | > 100 | > 100 | > 100 | > 100 | > 100 | > 100 | > 100 | > 100 | > 100 | > 100 | EC50 (Human respirovirus 3): > 100 µg/mL; EC50 [10]: > 100 µg/mL; EC50 (Sindbis virus): > 100 µg/mL; EC50 (Coxsackievirus B4 [11]): > 100 µg/mL; EC50 (Punta Toro virus): > 100 µg/mL |
| O=C(c1ccc([N+](=O)[O-])cc1)n1ccnc1-c1ccccc1[N+](=O)[O-] | 295 (≈ 99.8 µg/mL) | 36 (≈ 12.2 µg/mL) | 295 (≈ 99.8 µg/mL) | 36 (≈ 12.2 µg/mL) | 295 (≈ 99.8 µg/mL) | 36 (≈ 12.2 µg/mL) | 73 (≈ 24.7 µg/mL) | 4 (≈ 1.35 µg/mL) | 295 (≈ 99.8 µg/mL) | 36 (≈ 12.2 µg/mL) | > 100 | > 100 | > 100 | > 100 | > 100 | > 100 | > 100 | > 100 | > 100 | > 100 | EC50 (Human respirovirus 3): > 100 µg/mL; EC50 [10]: > 100 µg/mL; EC50 (Sindbis virus): > 100 µg/mL; EC50 (Coxsackievirus B4 [11]): > 100 µg/mL; EC50 (Punta Toro virus): > 100 µg/mL |
| O=C(c1ccc([N+](=O)[O-])cc1)n1ccnc1-c1ccc(Cl)cc1 | 152 (≈ 49.8 µg/mL) | 38 (≈ 12.5 µg/mL) | 305 (≈ 100 µg/mL) | 19 (≈ 6.23 µg/mL) | 305 (≈ 100 µg/mL) | 38 (≈ 12.5 µg/mL) | 76 (≈ 24.9 µg/mL) | 4 (≈ 1.31 µg/mL) | 152 (≈ 49.8 µg/mL) | 19 (≈ 6.23 µg/mL) | > 100 | > 100 | > 100 | > 100 | > 100 | > 100 | > 100 | 45 (≈ 137 µM) | > 100 | > 100 | EC50 (Human respirovirus 3): > 100 µg/mL; EC50 [10]: > 100 µg/mL; EC50 (Sindbis virus): > 100 µg/mL; EC50 (Coxsackievirus B4 [11]): > 100 µg/mL; EC50 (Punta Toro virus): > 100 µg/mL |
| O=C(c1ccccc1Br)n1ccnc1-c1ccc([N+](=O)[O-])cc1 | 16 (≈ 5.95 µg/mL) | 2 (≈ 0.744 µg/mL) | 33 (≈ 12.3 µg/mL) | 4 (≈ 1.49 µg/mL) | 33 (≈ 12.3 µg/mL) | 4 (≈ 1.49 µg/mL) | 67 (≈ 24.9 µg/mL) | 4 (≈ 1.49 µg/mL) | 134 (≈ 49.9 µg/mL) | 16 (≈ 5.95 µg/mL) | > 100 | > 100 | > 100 | > 100 | > 100 | > 100 | > 100 | > 100 | > 100 | > 100 | EC50 (Human respirovirus 3): > 100 µg/mL; EC50 [10]: > 100 µg/mL; EC50 (Sindbis virus): > 100 µg/mL; EC50 (Coxsackievirus B4 [11]): > 100 µg/mL; EC50 (Punta Toro virus): > 100 µg/mL |
| O=C(c1ccc([N+](=O)[O-])cc1)n1ccnc1-c1cccc([N+](=O)[O-])c1 | 147 (≈ 49.7 µg/mL) | 18 (≈ 6.09 µg/mL) | 295 (≈ 99.8 µg/mL) | 36 (≈ 12.2 µg/mL) | 36 (≈ 12.2 µg/mL) | 9 (≈ 3.04 µg/mL) | 73 (≈ 24.7 µg/mL) | 9 (≈ 3.04 µg/mL) | 295 (≈ 99.8 µg/mL) | 18 (≈ 6.09 µg/mL) | > 100 | > 100 | > 100 | > 100 | > 100 | > 100 | > 100 | > 100 | > 100 | > 100 | EC50 (Human respirovirus 3): > 100 µg/mL; EC50 [10]: > 100 µg/mL; EC50 (Sindbis virus): > 100 µg/mL; EC50 (Coxsackievirus B4 [11]): > 100 µg/mL; EC50 (Punta Toro virus): 100 µg/mL (≈ 296 µM) |
| COc1ccc(-c2nccn2C(=O)c2ccccc2Br)cc1 | 134 (≈ 47.9 µg/mL) | 16 (≈ 5.72 µg/mL) | 628 (≈ 224 µg/mL) | 16 (≈ 5.72 µg/mL) | 628 (≈ 224 µg/mL) | 33 (≈ 11.8 µg/mL) | 134 (≈ 47.9 µg/mL) | 16 (≈ 5.72 µg/mL) | 134 (≈ 47.9 µg/mL) | 16 (≈ 5.72 µg/mL) | > 100 | > 100 | > 100 | > 100 | > 100 | > 100 | > 100 | > 100 | > 100 | > 100 | EC50 (Human respirovirus 3): > 100 µg/mL; EC50 [10]: > 100 µg/mL; EC50 (Sindbis virus): > 100 µg/mL; EC50 (Coxsackievirus B4 [11]): > 100 µg/mL; EC50 (Punta Toro virus): > 100 µg/mL |
| O=C(c1ccc([N+](=O)[O-])cc1)n1ccnc1-c1cccc(Cl)c1 | 305 (≈ 100 µg/mL) | 38 (≈ 12.5 µg/mL) | 305 (≈ 100 µg/mL) | 38 (≈ 12.5 µg/mL) | 305 (≈ 100 µg/mL) | 38 (≈ 12.5 µg/mL) | 152 (≈ 49.8 µg/mL) | 19 (≈ 6.23 µg/mL) | 304 (≈ 99.6 µg/mL) | 38 (≈ 12.5 µg/mL) | > 100 | > 100 | > 100 | > 100 | > 100 | > 100 | > 100 | > 100 | > 100 | > 100 | EC50 (Human respirovirus 3): > 100 µg/mL; EC50 [10]: > 100 µg/mL; EC50 (Sindbis virus): > 100 µg/mL; EC50 (Coxsackievirus B4 [11]): > 100 µg/mL; EC50 (Punta Toro virus): > 100 µg/mL |
